pIC50: −log10 of the molar value. Calls of active or inactive are those of the source. The rule behind the calls is not given here.
Key:
MDA-MB-435 [1] = test: Antiproliferative activity against human MDA-MB-435 cells at 0.04 to 25 ug/ml after 96 hrs by CellTiter 96 AQueous one solution cell proliferation assay
MDA-MB-231 [2] = test: Antiproliferative activity against human MDA-MB-231 cells at 0.04 to 25 ug/ml after 96 hrs by CellTiter 96 AQueous one solution cell proliferation assay
MDA-MB-231 [3] = test: Antiproliferative activity against human MDA-MB-231 cells at 25 ug/ml after 96 hrs by CellTiter 96 AQueous one solution cell proliferation assay
MDA-MB-435 [4] = test: Antiproliferative activity against human MDA-MB-435 cells at 25 ug/ml after 96 hrs by CellTiter 96 AQueous one solution cell proliferation assay
MDA-MB-435 [5] = test: Antiproliferative activity against human MDA-MB-435 cells after 96 hrs by CellTiter 96 AQueous one solution cell proliferation assay; assay type: functional, cell-based; settings: MDA-MB-435, 96 h
Outline: (§1)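 Cells kept in RPMI 1640 with 10% FBS, penicillin (100 units/mL) and streptomycin (100 μg/mL) at 37 °C, 5% CO₂. Log-phase cells were trypsinized and seeded at 5000 per well, then left overnight. DMSO solutions were serially diluted and added at 25, 5.0, 1.0, 0.2 and 0.04 μg/mL for 96 h at 37 °C. Viability was read by absorbance as percent viable cells versus solvent control.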

MDA-MB-231 [6] = test: Antiproliferative activity against human MDA-MB-231 cells after 96 hrs by CellTiter 96 AQueous one solution cell proliferation assay; assay type: functional, cell-based; settings: MDA-MB-231, 96 h
Outline: as §1

MDA-MB-435 [7] = test: Antiproliferative activity against human MDA-MB-435 cells assessed as viable cells at 1 ng/ml after 96 hrs by CellTiter 96 AQueous one solution cell proliferation assay relative to control; assay type: functional; settings: MDA-MB-435, 96 h, read-out: Activity

For `CCCC[C@H]1CCCC[C@H](C)[C@@H](O[C@@H]2OC[C@@H](O)[C@@H](O)[C@H]2O)c2cc(O)c(c(O)c2)[C@@H](CCCC)CCCC[C@H](C)[C@@H](O[C@@H]2OC[C@@H](O)[C@@H](O)[C@H]2O)c2cc(O)c1c(O)c2`, the Activity (MDA-MB-435 [1]) was “Active” and the Activity (MDA-MB-231 [2]) was “Active”.
For `CCCCC(Cl)CCCC[C@H](C)[C@@H](O[C@@H]1OC[C@@H](O)[C@@H](O)[C@H]1O)c1cc(O)c([C@@H](CCCC)CCCC[C@H](C)[C@@H](OC(C)=O)c2cc(O)cc(O)c2)c(O)c1` (stereo partly drawn), the Activity (MDA-MB-231 [3]) was “inactive” and the Activity (MDA-MB-435 [4]) was “inactive”.
`CCCC[C@H]1CCCC[C@H](C)Cc2cc(O)c(c(O)c2)[C@@H](CCCC)CCCC[C@H](C)[C@@H](O[C@@H]2OC[C@@H](O)[C@@H](O)[C@H]2O)c2cc(O)c1c(O)c2` was tested, and the pIC50 (MDA-MB-435 [5]) was 5.89 and the pIC50 (MDA-MB-231 [6]) was 5.92.
`CC[C@]1(O)C[C@@H]2CN(CCc3c([nH]c4ccccc34)[C@@](C(=O)OC)(c3cc4c(cc3OC)N(C)[C@H]3[C@@](O)(C(=O)OC)[C@H](OC(C)=O)[C@]5(CC)C=CCN6CC[C@]43[C@@H]65)C2)C1` [VINBLASTINE] was tested, and the viability at 0.001 µg/mL (MDA-MB-435 [7]) was 49%.
Work on `CCCC[C@H]1CCCC[C@H](C)[C@@H](OC(C)=O)c2cc(O)c(c(O)c2)[C@@H](CCCC)CCCC[C@H](C)[C@@H](O[C@@H]2OC[C@@H](O)[C@@H](O)[C@H]2O)c2cc(O)c1c(O)c2` yielded a pIC50 (MDA-MB-435 [5]) of 6.22 and a pIC50 (MDA-MB-231 [6]) of 6.10.
In the case of `CCCC[C@H]1CCCC[C@H](C)[C@@H](O)c2cc(O)c(c(O)c2)[C@@H](CCCC)CCCC[C@H](C)[C@@H](O[C@@H]2OC[C@@H](O)[C@@H](O)[C@H]2O)c2cc(O)c1c(O)c2`, the Activity (MDA-MB-435 [1]) was “Active” and the Activity (MDA-MB-231 [2]) was “Active”.
In the case of `CCCC[C@H]1CCCC[C@H](C)[C@@H](OC(C)=O)c2cc(O)c(c(O)c2)[C@@H](CCCC)CCCC[C@H](C)[C@@H](OC(C)=O)c2cc(O)c1c(O)c2`, the Activity (MDA-MB-435 [1]) was “Active” and the Activity (MDA-MB-231 [2]) was “Active”.
